Compounds with a hit are over-represented: about 2.7% of the library has one in this group of screens.
FLuc inh counter: firefly luciferase enzyme inhibitors, primary screen, artefact control for luciferase-based inhibitor screens, biochemical, luminescence, ATPLite; Luciferin 4-monooxygenase (Photinus pyralis), P08659; 10 min; inhibition, % at 10 µM; hit rate 1.5% among 200,000; AID 1006, 2008;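 active = inhibition above about 50% when tested at 10 µM, limit read from the data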
FLuc act counter: FLuc activators, initial screening, artefact control for FLuc-dependent activation tests, biochemical, ATPlite luminescence; Luciferin 4-monooxygenase (Photinus pyralis), P08659; ATPlite luciferase biochemical, 10 min; 0 = ATP-free wells, 1 = DMSO control; activation factor at 10 µM; 200,000 tested, under 10 active; AID 1027, 2008;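 active = luciferase activation factor, scaled between plate controls, of at least 2 with compound at 10 µM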
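System: cell-free luciferase reagent; medium: PBS as buffer for the ATP substrate; doses: test compounds dosed from 2 mM stocks in 100% DMSO; incubation: 10 min, room temperature; measured by: luminescence from luciferase reaction; read-out: luciferase activation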
Measles CPE: compounds protecting cells from measles virus cytopathic effect, primary screen, measles RdRp inhibitor project, single point, MLSMR library, absorbance. protection (pct of control), % at 4 µM. AID 841, 2007. Measles virus-infected cells, CPE protection. hit rate 1.5% among 140,000; in the data active = protection mostly above about 24%, no sharp cut-off; inactive = mostly below about 26%
Redox H2O2 prof: compounds producing H2O2 with reducing agent – biochemical, NIH compound library profiling, artefact control for MLSCN library redox annotation, primary screen. DTT-dependent redox cycling H2O2, phenol red/HRP absorbance; 100% = 100 µM peroxide control, 0% = buffer. activation, % at 10 µM. hit rate 0.03% among 200,000. AID 878, 2007;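 active = activation of at least 50% relative to the plate's high and low controls in the primary single-dose screen; inactive = activation below 50%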;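 note: compound incubated with DTT at 0.8 mM final as the reducing agent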
ABCG2 block: ABCG2 efflux pump inhibitors, primary screen, multiplex with ABCB1, IgMXP3 cells, flow cytometry; Broad substrate specificity ATP-binding cassette transporter ABCG2 (Homo sapiens), Q9UNQ0; JC-1 efflux; inhibition, % at 6.6 µM; hit rate 0.1% among 190,000;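 active = inhibition above 80%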;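 note: 0% = DMSO and 100% = nicardipine control wells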
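Incubation: cells with compound and JC-1, 10 min at 25 °C, rotating, no wash / Test system: IgMXP3 (ABCG2) plus far-red-tagged CCRF-Adr (ABCB1) cells / Compound dosing: one concentration, 6.6 µM final / Also added: JC-1 fluorescent substrate / Evaluation: efflux inhibition in percent versus controls / Detection: flow cytometry, 530 nm JC-1 signal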
ABCB1 inh: ABCB1 efflux pump inhibitors, primary screen, cell-based, multiplex, flow cytometry, ABCG2 counter-screen; CCRF-Adr cells, JC-1 efflux; ATP-dependent translocase ABCB1 (Homo sapiens), P08183; inhibition, % at 6.6 µM; hit rate 0.067% among 190,000; AID 1326, 2008; in the data active = inhibition above about 40%;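 note: 0% = vehicle and 100% = reference inhibitor; higher value means more JC-1 retained so stronger ABCB1 efflux block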
Active calls of the source: *; nt = no result given.

SMILES	FLuc inh counter	FLuc act counter	Measles CPE	Redox H2O2 prof	ABCG2 block	ABCB1 inh
COc1cc(/C=N/Nc2nncn2/N=C/c2ccc(O)c(OC)c2)ccc1O	96*	0	nt	-1	2	1
O=C(Nc1cnc2ccccn2c1=O)c1ccc(Cl)cc1Cl	75*	0.3	nt	0	0	0
c1ccc(C2=NNC(=NCc3ccc4c(c3)OCO4)SC2)cc1	4	1	5	0	1	-1
Cc1c(C(=O)O)oc2c1C(=O)CC(C)(C)C2	0	1	nt	0	1	0
O=C(CNC(=O)c1ccco1)NCC(=O)OCc1cccc(Cl)c1	-8	1.1	8	2	1	-1
N#Cc1c(NC(=O)c2ccccc2Cl)n(Cc2ccccc2)c2nc3ccccc3nc12	-10	1.1	47*	4	11	-2
CC(=O)Nc1sc(N)nc1-c1ccccc1	-6	1.1	35*	-1	0	0
COC(=O)C1=C(SC)N(c2ccccc2)C(c2ccccc2)CC1=O (configuration not stated)	-6	1.1	18	-1	3	0
CS(=O)(=O)Nc1cccc(C(=O)CC2(O)C(=O)Nc3ccccc32)c1 (configuration not stated)	-3	1	7	2	0	0
O=C(Cn1nnc(-c2ccccc2F)n1)Nc1ccc(S(=O)(=O)NC2CCCC2)cc1	1	1	35*	3	1	0
Cc1oc(-c2ccc3c(c2)OCCO3)cc1C(=O)O	62*	0.4	14	-2	2	0
COc1cc2nc(CN(C)Cc3ccc(C(C)(C)C)cc3)[nH]c(=O)c2cc1OC	85*	0.2	nt	-1	2	1
C=CCOC(=O)C1C(=O)CC(C)(O)C(C(=O)OCC=C)C1c1ccc(N(C)C)cc1 (configuration not stated)	-8	1.1	nt	0	-1	0
Cc1ccc(-c2nc(-c3ccccn3)no2)cc1	97*	0	11	3	8	0
COc1ccc(CNC(=O)OCCN2CCN(Cc3ccccc3)CCC2=O)cc1	-6	1.1	12	0	5	2
O=C(Cc1cccs1)Nc1cc(SCCO)cc([N+](=O)[O-])c1	-5	1.1	102*	-1	44	1
O=C(Nc1ccc2nsnc2c1)c1ccc2c(c1)OCO2	70*	0.3	8	2	2	-1
Cc1cnc(NC(=O)c2cc3c(s2)CCCC3)s1	93*	0.1	30	0	3	1
CC1=Nn2c(nnc2-c2ccc(F)cc2)SC1	-2	1	36	0	3	0
Cc1cc(C(=O)COC(=O)c2ccc3c(c2)OCO3)c(C)n1Cc1cccs1	31	0.7	11	2	0	0
N/C(=N\OC(=O)c1ccccc1Cl)c1ccncc1	54*	0.5	nt	-1	4	0
COc1ccc(N2CCc3c(C)nc(SC)nc32)cc1	-4	1	nt	0	6	1
Cc1ccc(-c2nnn(CC(=O)N(c3ccccc3)C(C(=O)NC(C)(C)C)c3cccs3)n2)o1 (configuration not stated)	-3	1	12	1	1	0
Cc1cc(C)c(NC(=O)c2cc3c(nc4sccn43)s2)c(C)c1	-7	1.1	28*	1	19	3
Cc1ccc2[nH]c(=O)c(CN(CCCN3CCOCC3)C(=O)Nc3ccc(Cl)cc3)cc2c1	-5	1	nt	-1	5	2
COC(=O)c1sc2nc3c(cc2c1N)CCCC3	60*	0.4	nt	0	2	0
Cc1ccc(C(=O)c2cc3ccccc3o2)cc1	57*	0.4	24	13	1	0
O=C(c1cc(-c2ccccn2)nc2ccccc12)N1CCN(c2ncccn2)CC1	19	0.8	nt	-1	3	1
CC(C)(c1ccccc1)c1ccc(OCCCNCCO)cc1	-9	1.1	4	0	4	1
Cc1ccc(N=C(c2cccs2)N2CCOCC2)cc1	-6	1.1	8	-1	1	0
